Peptide text beside a SMILES is read from it. * marks the point of attachment. OBn = c1ccc(CO*)cc1
How the values were obtained:
[1] = system: CCRF S-180; experiment: Antiproliferative activity against mouse S180 cells after 48 hrs by MTT assay; assay type: functional, cell-based; settings: CCRF S-180, 48 h
[2] = system: K562; experiment: Antiproliferative activity against human K562 cells after 48 hrs by MTT assay; assay type: functional, cell-based; settings: K562, 48 h
[3] = system: B16; experiment: Antiproliferative activity against mouse B16 cells after 48 hrs by MTT assay; assay type: functional, cell-based; settings: B16, 48 h
[4] = system: H22; experiment: Antiproliferative activity against mouse H22 cells after 48 hrs by MTT assay; assay type: functional, cell-based; settings: H22, 48 h
[5] = system: HepG2; experiment: Antiproliferative activity against human HepG2 cells after 48 hrs by MTT assay; assay type: functional, cell-based; settings: HepG2, 48 h
[6] = system: Mus musculus; experiment: Toxicity in ICR mouse xenografted with mouse S180 cells assessed as increase in spleen index at 8.9 umol/kg; assay type: organism-based, CCRF S-180; settings: in vivo
Outline: (§1)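 S180-bearing male ICR mice (10–12 weeks; 1×10^7 cells s.c. right oxter; 12 per group), daily i.p. 8.9 µmol/kg for seven days starting 24 h after implantation; NS, cytarabine and doxorubicin controls; liver, brain, kidney weights, spleen index and body-weight gain recorded.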

[7] = system: CCRF S-180; experiment: Antitumor activity against mouse S180 cells xenografted in ICR mouse assessed as tumor growth inhibition at 8.9 umol/kg, ip administered 1 day after tumor inoculation qd for 7 days; assay type: functional; settings: CCRF S-180, ip, read-out: GI
Outline: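 Male ICR mice 10–12 weeks; S180 from ascites serially transplanted weekly; 1×10^7 viable cells in 0.2 ml NS implanted s.c. at right oxter; 24 h later randomized (10 per group); daily i.p. 8.9, 0.89 or 0.089 µmol/kg/day in 0.2 ml NS, 7 days; NS and cytarabine controls; sacrificed 24 h after last dose; inhibition % = [1−(Tw/Cw)]×100.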

[8] = system: Mus musculus; experiment: Toxicity in ICR mouse xenografted with mouse S180 cells assessed as effect on liver weight at 8.9 umol/kg; assay type: organism-based, CCRF S-180; settings: in vivo; outline: as §1
[9] = system: Mus musculus; experiment: Toxicity in ICR mouse xenografted with mouse S180 cells assessed as effect on brain weight at 8.9 umol/kg; assay type: organism-based, CCRF S-180; settings: in vivo; outline: as §1
[10] = system: Mus musculus; experiment: Toxicity in ICR mouse xenografted with mouse S180 cells assessed as effect on kidney weight at 8.9 umol/kg; assay type: organism-based, CCRF S-180; settings: in vivo; outline: as §1
[11] = system: Mus musculus; experiment: Toxicity in ICR mouse xenografted with mouse S180 cells assessed as increase in body weight at 8.9 umol/kg; assay type: organism-based, CCRF S-180; settings: in vivo; outline: as §1
[12] = system: Mus musculus; experiment: Acute toxicity in ICR mouse assessed as tremors at 500 mg/kg, ip administered qd for 7 days; assay type: organism-based; design: dose 500 mg/kg, route intraperitoneal; settings: in vivo, 168 h
[13] = system: Mus musculus; experiment: Acute toxicity in ICR mouse assessed as twitch at 500 mg/kg, ip administered qd for 7 days; assay type: organism-based; design: dose 500 mg/kg, route intraperitoneal; settings: in vivo, 168 h
[14] = system: Mus musculus; experiment: Acute toxicity in ICR mouse assessed as jumping at 500 mg/kg, ip administered qd for 7 days; assay type: organism-based; design: dose 500 mg/kg, route intraperitoneal; settings: in vivo, 168 h
[15] = system: Mus musculus; experiment: Acute toxicity in ICR mouse assessed as tetanus at 500 mg/kg, ip administered qd for 7 days; assay type: organism-based; design: dose 500 mg/kg, route intraperitoneal; settings: in vivo, 168 h
[16] = system: Mus musculus; experiment: Acute toxicity in ICR mouse assessed as supination at 500 mg/kg, ip administered qd for 7 days; assay type: organism-based; design: dose 500 mg/kg, route intraperitoneal; settings: in vivo, 168 h
[17] = system: Mus musculus; experiment: Acute toxicity in ICR mouse assessed as mortality at 500 mg/kg, ip administered qd for 7 days; assay type: organism-based; design: dose 500 mg/kg, route intraperitoneal; settings: in vivo, 168 h
[18] = system: Mus musculus; experiment: Acute toxicity in ICR mouse assessed as apparent changes in any organ at 500 mg/kg, ip administered qd for 7 days; assay type: organism-based; design: dose 500 mg/kg, route intraperitoneal; settings: in vivo, 168 h
[19] = Acute toxicity in ip dosed ICR mouse assessed as lethal dose; assay type: organism-based; settings: in vivo
Outline: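 Male ICR mice, 24 weeks old, got a single i.p. injection of 500 mg/kg in 0.2 ml NS (normal saline). They were watched for 7 days for neurotoxic behaviour (tremor, twitch, jumping, tetanus, supination) and for death.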

| SMILES | IC50 [1] | IC50 [2] | IC50 [3] | IC50 [4] | IC50 [5] | Activity [6] | inhibition in vivo at 8.9 µmol/kg [7] | Activity [8] | Activity [9] | Activity [10] | Activity [11] | Activity [12] | Activity [13] | Activity [14] | Activity [15] | Activity [16] | Activity [17] | Activity [18] | LD50 [19] |
| --- | --- | --- | --- | --- | --- | --- | --- | --- | --- | --- | --- | --- | --- | --- | --- | --- | --- | --- | --- |
| CC[C@H](C)[C@H](NC(=O)[C@H](Cc1c[nH]c2ccccc12)NC(=O)[C@@H](N)Cc1c[nH]c2ccccc12)C(=O)OCc1ccccc1 (H-Trp-Trp-Ile-OBn) | 19.2 µM | 19.4 µM | 25.9 µM | 21.7 µM | 22.2 µM | 8.12 | 51.5% | 1.85 g | 0.28 g | 0.17 g | 9.8 g | Non-toxic | Non-toxic | Non-toxic | Non-toxic | Non-toxic | Non-toxic | Non-toxic | > 500 mg/kg |
| N[C@@H](Cc1c[nH]c2ccccc12)C(=O)N[C@@H](Cc1c[nH]c2ccccc12)C(=O)N[C@@H](Cc1c[nH]c2ccccc12)C(=O)OCc1ccccc1 (H-Trp-Trp-Trp-OBn) | 115 µM | 125 µM | 157 µM | 98.1 µM | 154 µM | 7.75 | 19.1% | 1.78 g | 0.29 g | 0.16 g | 8.71 g | – | – | – | – | – | – | – | – |
| CC(C)C[C@H](NC(=O)[C@H](Cc1c[nH]c2ccccc12)NC(=O)[C@@H](N)Cc1c[nH]c2ccccc12)C(=O)OCc1ccccc1 (H-Trp-Trp-Leu-OBn) | 118 µM | 116 µM | 124 µM | 121 µM | 123 µM | 7.45 | 3.29% | 1.7 g | 0.26 g | 0.16 g | 8.4 g | – | – | – | – | – | – | – | – |
| N[C@@H](Cc1c[nH]c2ccccc12)C(=O)N[C@@H](Cc1c[nH]c2ccccc12)C(=O)N[C@@H](CO)C(=O)OCc1ccccc1 (H-Trp-Trp-Ser-OBn) | 41.2 µM | 41.6 µM | 54.3 µM | 46.3 µM | 46.6 µM | 7.59 | 18.1% | 1.73 g | 0.28 g | 0.16 g | 9.95 g | Non-toxic | Non-toxic | Non-toxic | Non-toxic | Non-toxic | Non-toxic | Non-toxic | > 500 mg/kg |
| N[C@@H](Cc1c[nH]c2ccccc12)C(=O)N[C@@H](Cc1c[nH]c2ccccc12)C(=O)N[C@@H](Cc1ccccc1)C(=O)OCc1ccccc1 (H-Trp-Trp-Phe-OBn) | 14.5 µM | 14.9 µM | 19.3 µM | 17.4 µM | 16.8 µM | 7.96 | 56.7% | 1.89 g | 0.28 g | 0.16 g | 9.86 g | Non-toxic | Non-toxic | Non-toxic | Non-toxic | Non-toxic | Non-toxic | Non-toxic | > 500 mg/kg |
| N[C@@H](Cc1c[nH]c2ccccc12)C(=O)N[C@@H](Cc1c[nH]c2ccccc12)C(=O)N[C@@H](Cc1ccc(O)cc1)C(=O)OCc1ccccc1 (H-Trp-Trp-Tyr-OBn) | 36 µM | 45.7 µM | 36 µM | 39.6 µM | 43.2 µM | 7.5 | 20.2% | 1.78 g | 0.27 g | 0.16 g | 9.76 g | Non-toxic | Non-toxic | Non-toxic | Non-toxic | Non-toxic | Non-toxic | Non-toxic | > 500 mg/kg |

— ChEMBL document CHEMBL1806449, “A class of Trp-Trp-AA-OBzl: Synthesis, in vitro anti-proliferation/in vivo anti-tumor evaluation, intercalation-mechanism investigation and 3D QSAR analysis” (Eur J Med Chem, 2011)
